Assay results taken from PMC3329777 (The Journal of Organic Chemistry, 2010).
Converted amounts (≈) assume the structure as drawn. Like-named read-outs stand apart in the source and are kept apart here.

Experiments:
[1] = Decomposition of polysulfanes with hydroxide ion, monitored by HPLC; assay type: physicochemical; conditions: 6A-F 2.5 mM, methanol/water 99.9:0.1, after 1 hr
Summary of the method: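 Test polysulfane mixture (2.5 mM) with acetanilide internal standard (0.25 mM) was treated with NaOH (0.625, 1.25, 1.875 or 2.5 mM) in methanol. After 1 h of equilibration, samples were analysed by reversed-phase C18 HPLC at 1 mL/min, rt, with UV at 254 nm. Elution used a methanol/water gradient of 15→95% methanol over 30 min, held 15 min.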

[2] = system: PC3 (prostate) cells; test: Cell proliferation assay; assay type: cell-based, human
Summary of the method: (§1)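 DU145, PC3 and MDA-MB-231 lines only. Cells came from ATCC frozen stocks. PC3 was grown in F12K, DU145 and MDA-MB-231 in DMEM, all with 10% FBS plus penicillin/streptomycin. Equal cell numbers were seeded and held at 37 °C, 5% CO2 until log phase. Medium was then replaced with test compound (0–30 μM) for 48 h, then removed and plates frozen at -80 °C. After thawing to rt, CyQuant reagent was added and fluorescence read at 485/530 nm. Eight replicates per concentration; values are cell-number increase versus untreated controls, mean ± SE.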

[3] = system: DU145 (prostate) cells; test: Cell proliferation assay; assay type: cell-based, human
Summary of the method: as §1

[4] = system: MDA-MB-231 (breast) cells; test: Cell proliferation assay; assay type: cell-based, human
Summary of the method: as §1

[5] = system: Jurkat (T-cell leukemia) cells; test: MTS cytotoxicity assay, Jurkat cells; assay type: cell-based; conditions: Homo sapiens, 24 h, read-out: IC50 Jurkat
Summary of the method: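 Jurkat line: cells were kept in RPMI-1640 with 10% fetal bovine serum and penicillin-streptomycin (100 U/mL / 100 μg/mL) at 37 °C, humidified 5% CO2. They were seeded at 2,000 cells/well in 96-well plates. After 24 h they were exposed to a range of test compound concentrations for […]. Growth was measured by MTS reagent with absorbance at 490 nm, expressed relative to compound-free controls, mean ± SE.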

[6] = system: PC3, DU145, MDA-MB-231 and Jurkat cells; test: Antiproliferative activity against four human tumor cell lines; assay type: cell-based
[7] = Intrinsic solubility determination; assay type: physicochemical
[8] = cited from earlier work
[9] = Ethanethiol-induced desulfuration; assay type: physicochemical
[10] = room temperature, equilibrium time 24 h, average of three measurements

Structure (SMILES)	Polysulfanes and elemental sulfur distribution (HPLC, internal standard = 100) ([1]; 0.25 hydroxide ion equivalents)	Polysulfanes and elemental sulfur distribution (HPLC, internal standard = 100) ([1]; 0.5 hydroxide ion equivalents)	Polysulfanes and elemental sulfur distribution (HPLC, internal standard = 100) ([1]; 0.75 hydroxide ion equivalents)	Polysulfanes and elemental sulfur distribution (HPLC, internal standard = 100) ([1]; 1.0 hydroxide ion equivalents)	further results
COCCOCCOCCNC(=O)c1ccc2c(c1)SSS2 [Compound 6A, N-(2-(2-(2-Methoxyethoxy)ethoxy)ethyl)benzo[d][1,2,3]trithiole-5-carboxamide]	10.9	13.2	14.2	14.2	
COCCOCCOCCNC(=O)c1ccc2c(c1)SSSSSSSSS2 [Compound 6F, N-(2-(2-(2-Methoxyethoxy)ethoxy)ethyl)benzo[j][1,2,3,4,5,6,7,8,9]nonathiacyclo-undecine-11-carboxamide]	2.1	3.7	3.8	3.1	
COCCOCCOCCNC(=O)c1ccc2ssssssc2c1 [Compound 6D, N-(2-(2-(2-methoxyethoxy)ethoxy)ethyl)benzo[g][1,2,3,4,5,6]hexathiocine-8-carboxamide]	2.3	2.1	1.8	1.5	
Sc1ccccc1S [1,2-Benzenedithiol]					Effect on growth of PC3 cells ([2]; 48 h): stimulated the growth; IC50 PC-3 ([2]; 48 h incubation, 0–30 μM, 96-well plates): No effect; IC50 ([3]; Homo sapiens, DU-145, 48 h, read-out: IC50 DU145): > 30 µM; Inhibition of proliferation of DU145 cells ([3]; at concentrations of 10 μM and above, 48 h): ~ 40%; Effect on proliferation of MDA-MB-231 cells ([4]; 48 h): minimal effect; IC50 ([4]; Homo sapiens, MDA-MB-231, 48 h, read-out: IC50 MDA-MB-231): > 30 µM; IC50 [5]: 60 µM; Toxicity to the cancer cell lines (in words) [6]: nontoxic
COCCOCCOCCNC(=O)c1ccc2c(c1)SSSSSSS2 [Compound 6E, N-(2-(2-(2-Methoxyethoxy)ethoxy)ethyl)benzo[h][1,2,3,4,5,6,7]heptathionine-9-carboxamide]	3.0	2.8	4.7	1.6	
[S] [Compound S8, Elemental sulfur]	12.3	23.1	26.7	32.4	Fold lower solubility by comparison to 6A-F [7]: ~ 50 fold; Solubility in methanol [7, 10]: 330 ± 30 µg/mL (≈ 10.3 mM); Solubility in water [7, 10]: 0.14 ± 0.02 µg/mL (≈ 0.00437 mM); Solubility in ethanol [8]: 510 µg/mL (≈ 15.9 mM); Solubility in water [8]: 0.4 µg/mL (≈ 0.0125 mM)
COCCOCCOCCNC(=O)c1ccc2c(c1)SSSSS2 [Compound 6C, N-(2-(2-(2-Methoxyethoxy)ethoxy)ethyl)benzo[f][1,2,3,4,5]pentathiepine-7-carboxamide]	362.4	289.2	222.9	163.9	Time of ethanethiol-induced desulfuration ([9]; in aqueous methanol): ~ 2 min; Time of ethanethiol-induced desulfuration ([9]; in benzene): 4 h
